Experimental data as given in ChEMBL document CHEMBL3259728, “Design, synthesis and biological evaluation of some novel substituted quinazolines as antitumor agents” (2014).

Columns and labels:
Format in all cases: functional
SR [1] = assay: Growth inhibition of human SR cells assessed as cell growth at 10^-7 M after 48 hrs by SRB assay; settings: read-out: Activity
[2] = Growth inhibition of human OVCAR8 cells assessed as cell growth at 10^-6 M after 48 hrs by SRB assay; settings: OVCAR-8, 48 h, read-out: Activity
A498 [3] = assay: Growth inhibition of human A498 cells assessed as cell growth at 10^-8 M after 48 hrs by SRB assay; settings: A498, 48 h, read-out: Activity
Method in brief: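 Five-dose NCI panel protocol. Each dose (10^-4 to 10^-8 M, 10-fold steps) was given as 48 h continuous exposure, and protein was measured by SRB staining. Percentage growth at each level is [(Ti−Tz)/(C−Tz)]×100, where Tz is time-zero absorbance and C is untreated control.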

NCI-H23 [4] = assay: Growth inhibition of human NCI-H23 cells at 10 uM after 48 hrs by SRB assay; settings: NCI-H23, 48 h, read-out: GI
Method in brief: (§1)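 NCI-60 primary one-dose screen run at the US NCI, with human tumour lines from nine cancer types. Compound added once at 10^-5 M, followed by 48 h incubation. End point was sulforhodamine B protein staining read spectrophotometrically. Result given as percent growth of treated cells against untreated controls, reported as % growth inhibition.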

NCI-H322M = assay: Growth inhibition of human NCI-H322M cells at 10 uM after 48 hrs by SRB assay; settings: read-out: GI; method in brief: as §1
CAKI-1 = assay: Growth inhibition of human CAKI-1 cells at 10 uM after 48 hrs by SRB assay; settings: CAKI-1, 48 h, read-out: GI
Method in brief: (§2)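 NCI primary one-dose screen. A single concentration of 10^-5 M was added to the cell culture, followed by 48 h incubation and an SRB protein-dye endpoint read spectrophotometrically. Results are growth percentage relative to untreated control cells, reported as % growth inhibition.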

MCF7 = assay: Growth inhibition of human MCF7 cells at 10 uM after 48 hrs by SRB assay; settings: MCF7, 48 h, read-out: GI; method in brief: as §1
PC-3 [5] = assay: Growth inhibition of human PC3 cells at 10 uM after 48 hrs by SRB assay; settings: PC-3, 48 h, read-out: GI; method in brief: as §1
NCI-H460 = assay: Growth inhibition of human NCI-H460 cells at 10 uM after 48 hrs by SRB assay; settings: NCI-H460, 48 h, read-out: GI; method in brief: as §1
SF-268 = assay: Growth inhibition of human SF268 cells at 10 uM after 48 hrs by SRB assay; settings: SF-268, 48 h, read-out: GI; method in brief: as §1
[6] = Growth inhibition of human MOLT4 cells at 10 uM after 48 hrs by SRB assay; settings: MOLT-4, 48 h, read-out: GI; method in brief: as §1
MDA-MB-231 = assay: Growth inhibition of human MDA-MB-231 cells at 10 uM after 48 hrs by SRB assay; settings: MDA-MB-231, 48 h, read-out: GI; method in brief: as §1
HOP-62 = assay: Growth inhibition of human HOP62 cells assessed as cell growth at 10^-6 M after 48 hrs by SRB assay; settings: HOP-62, 48 h, read-out: Activity
NCI-H23 [7] = assay: Cytotoxicity against human NCI-H23 cells after 48 hrs by SRB assay; settings: NCI-H23, 48 h
Method in brief: (§3)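 NCI 60-cell-line panel of human tumour lines from nine cancer types. Continuous 48 h exposure at five 10-fold dilutions from 10^-4 to 10^-8 M, with 5-FU as positive control. SRB protein stain read spectrophotometrically at time zero, untreated control and each concentration. GI50, TGI and LC50 were derived from the [(Ti−Tz)/(C−Tz)]×100 growth relations, and out-of-range values are given as > or < the tested limits.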

ACHN = assay: Growth inhibition of human ACHN cells at 10 uM after 48 hrs by SRB assay; settings: read-out: GI; method in brief: as §2
SR [8] = assay: Growth inhibition of human SR cells at 10 uM after 48 hrs by SRB assay; settings: read-out: GI; method in brief: as §1
[9] = Growth inhibition of human OVCAR5 cells assessed as cell growth at 10^-5 M after 48 hrs by SRB assay; settings: OVCAR-5, 48 h, read-out: Activity
[10] = Growth inhibition of human LOXIMVI cells at 10 uM after 48 hrs by SRB assay; settings: LOX IMVI, read-out: GI; method in brief: as §1
HCT-116 = assay: Cytotoxicity against human HCT116 cells after 48 hrs by SRB assay; settings: HCT-116, 48 h; method in brief: as §3
MDA-MB-468 = assay: Growth inhibition of human MDA-MB-468 cells assessed as cell growth at 10^-4 M after 48 hrs by SRB assay; settings: MDA-MB-468, 48 h, read-out: Activity
K562 = assay: Growth inhibition of human K562 cells at 10 uM after 48 hrs by SRB assay; settings: K562, 48 h, read-out: GI; method in brief: as §1
PC-3 [11] = assay: Growth inhibition of human PC3 cells assessed as cell growth at 10^-8 M after 48 hrs by SRB assay; settings: PC-3, 48 h, read-out: Activity
SK-MEL-2 = assay: Growth inhibition of human SK-MEL-2 cells at 10 uM after 48 hrs by SRB assay; settings: SK-MEL-2, 48 h, read-out: GI; method in brief: as §1
T47D = assay: Growth inhibition of human T47D cells at 10 uM after 48 hrs by SRB assay; settings: read-out: GI; method in brief: as §1
HL-60(TB) = assay: Growth inhibition of human HL-60(TB) cells at 10 uM after 48 hrs by SRB assay; settings: HL-60, 48 h, read-out: GI
Method in brief: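 NCI 60-cell-line primary screen: compound added at single concentration 10^-5 M, cultures incubated 48 h; end point by sulforhodamine B protein staining read spectrophotometrically; result given as growth percentage of treated versus untreated control cells, reported as % growth inhibition.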

786-0 = assay: Growth inhibition of human 786-0 cells at 10 uM after 48 hrs by SRB assay; settings: 786-0, 48 h, read-out: GI; method in brief: as §2
A498 [12] = assay: Growth inhibition of human A498 cells at 10 uM after 48 hrs by SRB assay; settings: A498, 48 h, read-out: GI; method in brief: as §2
[13] = Growth inhibition of human OVCAR4 cells at 10 uM after 48 hrs by SRB assay; settings: OVCAR-4, 48 h, read-out: GI; method in brief: as §1
[14] = Growth inhibition of human OVCAR8 cells at 10 uM after 48 hrs by SRB assay; settings: OVCAR-8, 48 h, read-out: GI; method in brief: as §1
IGROV-1 = assay: Growth inhibition of human IGROV1 cells assessed as cell growth at 10^-6 M after 48 hrs by SRB assay; settings: IGROV-1, 48 h, read-out: Activity
[15] = Growth inhibition of human HCT15 cells at 10 uM after 48 hrs by SRB assay; settings: HCT-15, 48 h, read-out: GI; method in brief: as §1
[16] = read-out: LC50 (the source's name)
[17] = read-out: pLC50 (the source's name) (converted)

## Cc1ccc(-c2nc3ccc(Cl)cc3c(=O)n2/N=C/c2ccccc2)cc1
SR [1]
  growth at 0.1 µM: 93%
[2]
  growth at 1 µM: 89%
A498 [3]
  growth at 0.01 µM: 88%
NCI-H23 [4]
  inhibition of growth at 10 µM: 11%
NCI-H322M
  inhibition of growth at 10 µM: 24%
CAKI-1
  inhibition of growth at 10 µM: 40%
MCF7
  inhibition of growth at 10 µM: 20%
PC-3 [5]
  inhibition of growth at 10 µM: 30%
NCI-H460
  inhibition of growth at 10 µM: 23%
SF-268
  inhibition of growth at 10 µM: 40%
[6]
  inhibition of growth at 10 µM: 18%
MDA-MB-231
  inhibition of growth at 10 µM: 41%
HOP-62
  growth at 1 µM: 86%
NCI-H23 [7]; read-out: GI50
  GI50: 100 µM
NCI-H23 [7]; [16]
  CC50: > 100 µM
NCI-H23 [7]; read-out: TGI
  TGI: > 100 µM
NCI-H23 [7]; read-out: pGI50 (converted)
  GI50: > 100 µM
NCI-H23 [7]; [17]
  CC50: > 100 µM
NCI-H23 [7]; read-out: pTGI
  TGI: > 100 µM
ACHN
  inhibition of growth at 10 µM: 74%
SR [8]
  inhibition of growth at 10 µM: 20%
[9]
  growth at 10 µM: 74%
[10]
  inhibition of growth at 10 µM: 11%
HCT-116; read-out: GI50
  GI50: 5.51 µM
HCT-116; [16]
  CC50: > 100 µM
HCT-116; read-out: TGI
  TGI: > 100 µM
HCT-116; read-out: pGI50 (converted)
  GI50: 5.5 µM
HCT-116; [17]
  CC50: > 100 µM
HCT-116; read-out: pTGI
  TGI: > 100 µM
MDA-MB-468
  growth at 100 µM: 45%
K562
  inhibition of growth at 10 µM: < 10%
PC-3 [11]
  growth at 0.01 µM: 92%
SK-MEL-2
  inhibition of growth at 10 µM: < 10%
T47D
  inhibition of growth at 10 µM: 25%
HL-60(TB)
  inhibition of growth at 10 µM: 26%
786-0
  inhibition of growth at 10 µM: 30%
A498 [12]
  inhibition of growth at 10 µM: 16%
[13]
  inhibition of growth at 10 µM: 86%
[14]
  inhibition of growth at 10 µM: 73%
IGROV-1
  growth at 1 µM: 71%
[15]
  inhibition of growth at 10 µM: 14%
